# CCR6 antag – CCR6 (human) receptor antagonism; actives 0.49% (n = 340,000); CHO-K1 CCR6 PathHunter beta-arrestin, luminescence, CCL20-stimulated; inhibition, % at 20 µM; P51684;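 active means compounds whose inhibition of the agonist-driven luminescence signal at 20 µM reaches about 50%, limit read from the data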;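 further: cells stimulated with CCL20 at 14 nM final; plate controls were DMSO with CCL20 for no effect and DMSO without agonist for full effect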
# EBI2 antag – antagonists of human EBI2 receptor; P32249; EBI2 beta-arrestin recruitment, luminescence, 7a,25-OHC stimulated; inhibition, % at 5 µM; actives 0.81% (n = 360,000); AID 651636; in the data active means inhibition above about 38%;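 further: enzyme fragment complementation signal reports receptor beta-arrestin coupling in cells; 0% = agonist plus DMSO wells and 100% = wells without agonist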
# Target sequence (P32249 whole entry, looked up, the tested form may be a part): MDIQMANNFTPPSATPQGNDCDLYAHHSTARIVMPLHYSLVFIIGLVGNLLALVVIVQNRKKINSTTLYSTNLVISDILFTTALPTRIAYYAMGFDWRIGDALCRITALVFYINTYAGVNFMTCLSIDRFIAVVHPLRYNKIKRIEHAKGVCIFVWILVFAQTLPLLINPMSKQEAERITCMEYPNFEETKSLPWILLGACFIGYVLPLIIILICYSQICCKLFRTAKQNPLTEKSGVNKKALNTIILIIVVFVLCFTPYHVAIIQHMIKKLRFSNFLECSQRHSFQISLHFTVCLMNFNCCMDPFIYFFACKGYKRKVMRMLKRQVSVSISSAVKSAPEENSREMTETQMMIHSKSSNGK
# APJ ag – APJ receptor agonism; P35414; CHO-K1 APJ PathHunter beta-arrestin, luminescence; 0% DMSO wells, 100% apelin; activation, % at 20 µM; actives 0.11% (n = 330,000); AID 2520;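 active means activation more than six SD over the plate average, tested at 20 µM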;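 further: 0% = DMSO alone and 100% = apelin-13 at 10 nM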
#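 Material: CHO-K1 APJ beta-arrestin complementation cell line; Input: cell density 1000 per well; Incubation: compound stimulation 90 min at 25 °C, detection 60 min; Signal: luminescence from split beta-galactosidase complementation, Galacton Star/Emerald II substrate; Controls: DMSO-only wells as negative, 10 nM Apelin-13 as positive control.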
# APJ antagonist – APJ receptor antagonism; inhibition, % at 20 µM; CHO-K1 APJ beta-arrestin complementation, luminescence; P35414; actives 0.32% (n = 330,000);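 active means inhibition above about 40% at 20 µM, limit read from the data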;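 further: cells challenged with 10 nM apelin-13 agonist together with compound; plate controls were apelin-13 plus DMSO wells for no effect and DMSO wells lacking apelin-13 for full effect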
# CXCR6 block – inhibitors of human CXCR6 receptor; O00574; CHO-K1 PathHunter CXCR6 beta-arrestin, luminescence; inhibition, % at 20 µM; actives 0.36% (n = 360,000); in the data active means inhibition above about 34%, passing the limit was not always enough;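 further: antagonist mode with CXCL16 agonist at 10 nM final; 0% = 10 nM CXCL16 with DMSO and 100% = unstimulated wells without agonist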
# HTR2A ag – activates the mouse 5-HT2A serotonin receptor; P35363; CHO-K1 mHTR2A beta-arrestin complementation, luminescence; percent of 30 µM serotonin response; activation, % at 7.6 µM; actives 0.66% (n = 360,000);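 active means activation above a run cutoff, the mean activation of all tested compounds plus 3 SD, cut at about 14% in these data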;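 further: 0% = plate median of compound wells and 100% = 30 µM serotonin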
# EBI2 conf – EBI2 (human) antagonism, single concentration confirmation. shares compounds with EBI2 antag. EBI2 beta-arrestin luminescence, 7a,25-OHC antagonism. inhibition, % at 5 µM. actives 29% (n = 2,400);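 active means inhibition of at least 50%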
# EBI2 ag – EBI2 agonism counter-screen. activation, % at 5 µM. EBI2-expressing cells, agonist mode, luminescence, 60 min; 0% vehicle, 100% 7α,25-dihydroxycholesterol control. shares compounds with EBI2 antag. 2,400 tested, under 10 active;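 active means activation of at least 50%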
# bGal counter – inhibits E. coli beta-galactosidase, counter-screen for EBI2 antagonists | shares compounds with EBI2 antag | purified beta-galactosidase, luminescent Galacton Star, 15 min | inhibition, % at 5 µM | actives 1% (n = 2,400) | AID 652176;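 active means replicate-average signal at least 3 plate SD below neutral wells, shown as high inhibition, flagging enzyme-inhibiting false positives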;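 further: 0% = DMSO wells with enzyme and 100% = wells lacking enzyme; higher means stronger loss of beta-gal luminescence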
# The depositor's hits bear a star; x = not tested or not shown. Shown are actives, neighbours in structure and some others; about 2.1% of the full set was active somewhere.
SMILES,CCR6 antag,EBI2 antag,APJ ag,APJ antagonist,CXCR6 block,HTR2A ag,EBI2 conf,EBI2 ag,bGal counter
COc1ccc(-c2noc(C3CCCN(C(=O)Nc4ccccc4)C3)n2)cc1 (configuration not stated),4,-4,-2,-16,-9,-2,x,x,x
COc1cc(C2=NOC(C(=O)NC3CCCCC3)C2)cc(OC)c1OC (configuration not stated),-34,2,6,-41,7,-2,x,x,x
COc1cccc(NC(=O)C2CCC(CNS(=O)(=O)c3cccs3)CC2)c1 (configuration not stated),1,47*,-5,14,-1,2,29,1,-15
COc1ccc(OC)c(C(=O)c2ccc(C(=O)Nc3ccc4ccccc4c3)cc2)c1,2,88*,-2,5,2,-5,55*,-1,-9
Clc1ccc(/C=C/c2nc3ccccc3[nH]2)c(Cl)c1,-7,15,4,-27,-18,0,x,x,x
COc1ccc(/C=C(/CC(=O)NCc2ccc(Cl)cc2)c2nc3ccccc3s2)cc1,21,39*,1,12,2,1,1,-2,-12
O=C(O)c1ccc(-n2nc(C(F)(F)F)c3c2CCCC3)cc1,3,-1,-4,1,4,1,x,x,x
O=C(NCCc1nc2ccccc2[nH]1)C1CCC(=O)N(CCc2cccc(F)c2)C1 (configuration not stated),5,-5,3,-2,-1,6,x,x,x
N#Cc1c(-c2ccccc2)cc(-c2ccc(O)cc2)nc1N,8,11,-4,-11,1,-8,x,x,x
O=C1C=C(c2ccc3ccccc3c2)C[C@@H](c2ccc(F)cc2)C1,5,77*,-2,-12,4,-9,43,-1,-8
CSc1cc(-c2ccc(Cl)cc2)c(C(=O)NN)s1,-1,13,2,-6,-10,-6,x,x,x
O=C1c2cccnc2C(=O)N1Cc1ccc2c(c1)OCO2,-12,3,-3,-4,-7,7,x,x,x
CCOC(=O)c1ccccc1NC(=O)CSc1nnc(Cc2cccn2C)n1-c1ccc(C)cc1,16,54*,-2,3,-5,3,29,-1,-10
O=C(COc1ccc(F)cc1)N1CCC(Cc2ccccc2)CC1,3,74*,-5,24,-4,-2,50*,1,10
COc1cc(-c2nc(-c3ccccc3)c(-c3cccs3)[nH]2)cc(OC)c1OC,7,45*,-3,2,18,-2,16,2,4
Cc1nc(=O)c(-c2ccccc2)c(C)n1-c1ccc(S(N)(=O)=O)cc1,-3,4,-1,-14,-7,3,x,x,x
O=C(Cn1nnc(-c2ccccc2)n1)N/N=C/c1cc([N+](=O)[O-])ccc1O,27,55*,-6,24,10,-6,41,1,6
NC(=O)CSc1nnc(Cc2csc(Nc3ccc(F)cc3)n2)n1Cc1ccccc1,5,63*,-6,3,4,-1,40,0,7
O=C(COc1ccc2cc(Br)ccc2c1)N1CCOCC1,-2,62*,1,4,-4,2,36,1,4
CCOc1ccc(CCNC(=O)c2ccc(CS(=O)Cc3ccc(Cl)cc3)o2)cc1 (configuration not stated),17,46*,0,10,-3,-1,28,1,2
COCCNc1nc(NCCOC)c2sc(-c3ccccc3)cc2n1,x,12,x,x,3,-5,x,x,x
CCOC(=O)N(C)C[C@@H]1OCc2cn(nn2)CCCC(=O)N([C@@H](C)CO)C[C@H]1C,x,-6,x,x,3,0,x,x,x
O=C(NCC1OCCc2ccccc21)c1ccc(NC(=O)c2ccccc2Cl)cc1 (configuration not stated),3,1,0,-11,-1,-3,x,x,x
COc1ccc(C(c2nnnn2-c2ccc3c(c2)OCCO3)N2CCN(C/C=C/c3ccccc3)CC2)cc1 (configuration not stated),x,60*,x,x,19,-10,41,2,0
COc1ccc2nc(C)cc(SCC(=O)NNC(=O)COc3ccc(C)cc3)c2c1,-15,67*,-2,18,-2,-2,17,2,7
SMILES,CCR6 antag,EBI2 antag,APJ ag,APJ antagonist,CXCR6 block,HTR2A ag,EBI2 conf,EBI2 ag,bGal counter
CC(=O)Nc1cc(-c2ccc(N(C)C)cc2)cn2c(-c3ccc(F)cc3)cnc12,x,54*,x,x,-4,-8,54*,0,5
O=C(COc1ccc(Br)cc1)Nc1ccc(S(=O)(=O)Nc2ccccn2)cc1,3,43*,2,-7,2,-3,25,-1,-10
O=C(CN(c1ccccc1)S(=O)(=O)c1ccccc1)NCCSc1nc2ccccc2s1,-2,59*,-1,24,8,2,53*,1,-3
C=CCN1C(=O)/C(=N/n2cnnc2)c2ccccc21,21,-8,-3,9,6,8,x,x,x
N#Cc1c(Nc2ccccc2)c(/C=N/N=C/c2ccccc2)c[nH]c1=O,13,96*,-1,10,4,5,85*,-2,-6
CCN(CC)S(=O)(=O)c1ccc2oc(C(=O)NC3CCCc4ccccc43)c(C)c2c1 (configuration not stated),18,43*,-5,5,8,-2,10,-2,-12
Cc1cccn2c(=O)c3cc(C(=O)NC4CCCC4)n(C)c3nc12,9,-7,3,-13,-11,-1,x,x,x
CN(C)C(=O)c1cccc(-c2cnc3c(NC=O)cc(-c4ccccc4Cl)cn23)c1,x,62*,x,x,-1,-3,29,0,5
COc1ccc(-c2nc(C)ncc2-c2ccc(Cl)cc2)c(O)c1,12,54*,-3,16,6,3,26,-1,-6
Cc1ccc(/C=C/C(=O)NC(=S)N2CCN(c3ccc(F)cc3)CC2)cc1,-6,48*,-3,-14,-8,0,21,-1,-10
COc1ccc(Cl)cc1C(=O)NNC(=O)CCNC(=O)c1ccccc1,x,-1,x,x,-3,0,x,x,x
O=C(/C=C/c1ccc(Cl)cc1)N1CCN(c2ccc(Cl)cc2[N+](=O)[O-])CC1,15,98*,-4,3,1,3,80*,0,10
N#Cc1ccc(NC(=O)Nc2cccc(C#N)c2)cc1,-4,-8,x,x,-11,-1,x,x,x

# From PubChem BioAssay
